Data on five molecules can be found in paper PMC5600292 (Biochimica et biophysica acta, 2017).

Read-outs that look alike come from different tables or passages of the source.

Test [1] addresses human recombinant thrombin W60dA (Homo sapiens, UniProt P00734, W413A). Particulars: W60dA IIa, mean ± SEM, cited from earlier work; for Km / kcat: SEM.
In test [2] the target is T1, human recombinant thrombin wild-type (WT) (Homo sapiens, UniProt P00734). Particulars: WT IIa, mean ± SEM, cited from earlier work; for Km / kcat: SEM.
In test [3] the target is T2, human recombinant thrombin I174A (Homo sapiens, UniProt P00734, I542A). The experiment in a line: HPLC-based kinetic assay of FXIII AP hydrolysis, I174A thrombin. The conditions noted are these: for kcat/Km / Km / kcat: I174A IIa, HPLC assay, pH 7.4, 25 °C, average of at least three independent experiments ± SEM; for Km / kcat: SEM. The class given is biochemical. The gist of the method: (§1)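 Synthetic Ac-/-NH2 FXIII (28–41) AP peptides (V34, L34, F34, W34, Y34) were used at 75–2500 µM final in 50 mM H3PO4, 100 mM NaCl, 0.1% PEG, pH 7.4, 25 °C. Recombinant human thrombin (6 nM–1 µM) started the reaction; aliquots were quenched with 12.5% H3PO4, keeping hydrolysis below 17% in 30 min. The (28–37) product was quantified by RP-HPLC against calibration curves. Initial velocities were fitted to V = Vmax/(1+Km/[S]), kcat taken from thrombin concentration, in triplicate.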

Test [4] has as its target T3, human recombinant thrombin L99A (Homo sapiens, UniProt P00734, L459A). The conditions noted are these: cited from earlier work; for Km / kcat / kcat/Km: L99A IIa, mean ± SEM; for Km / kcat: SEM.
Test [5] concerns the target human recombinant thrombin W215A (Homo sapiens, UniProt P00734, W590A). Particulars: cited from earlier work; for Km / kcat / kcat/Km: W215A IIa, mean ± SEM; for Km / kcat: SEM; for fold reduction of kcat/Km relative to WT thrombin: prior studies.
Test [6] concerns the target human recombinant thrombin W215A/E217A (WE) (Homo sapiens, UniProt P00734, E592A/W590A). The conditions noted are these: cited from earlier work; for Km / kcat / kcat/Km: WE (W215A/E217A) IIa, mean ± SEM; for Km / kcat: SEM; for fold decrease in Km relative to WT thrombin: WE thrombin.
Test [7] deals with T2, human recombinant thrombin I174A. The conditions noted are these: cited from earlier work; for Km / kcat / kcat/Km: I174A IIa, mean ± SEM; for Km / kcat: SEM.
The test system of test [8] is human recombinant thrombin Y60aA. The conditions noted are these: cited from earlier work; for Km / kcat / kcat/Km: Y60aA IIa, mean ± SEM; for Km / kcat: SEM; for fold decrease in kcat relative to WT thrombin / fold increase in Km relative to WT thrombin: Y60aA thrombin.
The target in test [9] is T3, human recombinant thrombin L99A. As to the kind of experiment: HPLC-based kinetic assay of FXIII AP hydrolysis, L99A thrombin. The class given is biochemical. Particulars: L99A IIa, HPLC assay, pH 7.4, 25 °C, average of at least three independent experiments ± SEM. The essentials: as §1
In test [10] the target is T1, human recombinant thrombin wild-type (WT). As to the kind of experiment: HPLC-based kinetic assay of thrombin-catalyzed hydrolysis of FXIII. The class given is biochemical. The conditions noted are these: WT IIa, pH 7.4, 25 °C, average of at least three independent experiments ± SEM. The gist of the method: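 Recombinant human thrombin hydrolysed acetylated, amidated FXIII (28–41) activation peptides with V, L, F, W or Y at position 34 (final 75–2500 µM). Reactions ran at 25 °C in 50 mM H3PO4, 100 mM NaCl, 0.1% PEG, pH 7.4, with 6 nM–1 µM thrombin, and kept <17% hydrolysis in 30 min. Timed aliquots were quenched with 12.5% H3PO4. The (28–37) product was quantified by C18 RP-HPLC against calibration curves, giving initial velocities. These were fit to V = Vmax/(1 + Km/[S]), and kcat came from thrombin concentration. Runs were in triplicate.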

Test [11] relates to WT recombinant human thrombin. As to the kind of experiment: Gel electrophoresis. Format: biochemical. The conditions noted are these: 1 µM FXIII variant, 30 nM thrombin, 37°C. The essentials:
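Full-length FXIII-A V34X variants were expressed GST-tagged in E. coli BL21(DE3) Gold by auto-induction, then freed from the tag by on-column PreScission digestion. 1 µM variant was incubated with 30 nM WT recombinant human thrombin at 37°C. Aliquots were taken at 1–30 min, quenched with 6 µM PPACK plus reducing buffer, and frozen at −80°C. Samples ran on 8% SDS-PAGE with Coomassie stain; densitometry followed the 83 kDa intact and 79 kDa cleaved bands.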

For the molecule “Ac-TVELQGFVPRGVNL- NH2 [FXIII (28–41) F34 AP]”, the Michaelis-Menten constant (Km) in [1] is 435 ± 98 µM; in test [2], 442 ± 93 µM; in [3] it was 920 ± 88 µM; in [4] it was 570 ± 125 µM; in test [5], 437 ± 81 µM; in [6], 190 ± 43 µM. Besides, the catalytic constant (kcat) in test [1] is 1.46 ± 0.15 s⁻¹; in test [2], 6.27 ± 0.54 s⁻¹; in [3], 6.08 ± 0.25 s⁻¹; in [4], 2.71 ± 0.3 s⁻¹; in test [5], 1.97 ± 0.14 s⁻¹; in test [6], 0.07 ± 0.007 s⁻¹. Further, the specificity constant (kcat/Km) in [1] was 3400 ± 800 M⁻¹ s⁻¹; in test [2], 14000 ± 3000 M⁻¹ s⁻¹; in test [3] it was 6600 ± 690 M⁻¹ s⁻¹; in test [4], 4800 ± 120 M⁻¹ s⁻¹; in [5], 4500 ± 900 M⁻¹ s⁻¹; in [6], 360 ± 80 M⁻¹ s⁻¹. The “fold decrease in kcat relative to WT thrombin” value in [4] (L99A thrombin) is on record as 2 fold; in test [5] (W215A thrombin), 3 fold. Besides, in test [5] (W215A thrombin), the “fold reduction of kcat/Km relative to WT thrombin” value is 3 fold. Besides, the “fold decrease in Km relative to WT thrombin” value in test [6] is 2 fold.
In the case of “Ac-TVELQGLVPRGVNL-NH2 [FXIII (28–41) L34 AP]”, the Km in test [7] was 1110 ± 247 µM; in test [1], 1000 ± 201 µM; in [8], 696 ± 116 µM; in test [2] it was 315 ± 42 µM; in test [4] it was 1930 ± 354 µM; in test [5], 3620 ± 470 µM. Besides, the Michaelis constant (Km) in [6] was 142 ± 28 µM. In addition, the kcat in test [7] is 10.2 ± 0.04 s⁻¹; in test [1], 5.07 ± 0.021 s⁻¹; in [8] it was 0.37 ± 0.012 s⁻¹; in [2] it was 22.9 ± 0.003 s⁻¹; in test [4], 5.94 ± 0.02 s⁻¹; in [5], 5.31 ± 0.002 s⁻¹. Besides, in test [6], the kcat is 0.052 ± 0.003 s⁻¹. Further, the kcat/Km was 9100 ± 2000 M⁻¹ s⁻¹ in test [7]; 5100 ± 1000 M⁻¹ s⁻¹ in test [1]; 530 ± 120 M⁻¹ s⁻¹ in test [8]; 73000 ± 1200 M⁻¹ s⁻¹ in test [2]; 3100 ± 200 M⁻¹ s⁻¹ in test [4]; 1500 ± 200 M⁻¹ s⁻¹ in test [5]. Moreover, the kcat/Km in test [6] was 370 ± 100 M⁻¹ s⁻¹. The “fold decrease in kcat relative to WT thrombin” value is recorded as 2 fold in test [7] (I174A thrombin), 54 to 61 fold in test [8] and 3–4 fold in [4] (L99A thrombin). For the same molecule, in [8], the “fold increase in Km relative to WT thrombin” value was 2 fold. Also, the “fold advantage in kcat/Km relative to V34” value in test [4] (L99A thrombin) is listed as 7 fold. Moreover, the “fold decrease in Km relative to WT thrombin” value in test [6] was 2 fold.
Consider “Ac-TVELQGVVPRGVNL-NH2 [FXIII (28–41) V34 AP]”, for which the Km in test [7] is 204 ± 36 µM; in test [1] it was 1380 ± 422 µM; in test [8] it was 678 ± 120 µM; in [2], 298 ± 42 µM; in [4], 2070 ± 414 µM; in test [5], 2370 ± 372 µM. The Km in test [6] was 745 ± 98 µM. Also, the kcat in test [7] is 5.37 ± 0.01 s⁻¹; in test [1] it was 0.86 ± 0.046 s⁻¹; in test [8], 0.048 ± 0.0032 s⁻¹; in test [2], 2.57 ± 0.005 s⁻¹; in [4] it was 0.89 ± 0.07 s⁻¹; in test [5], 5.53 ± 0.017 s⁻¹. In addition, the catalytic constant (kcat) in [6] was 0.117 ± 0.008 s⁻¹. Also, the kcat/Km in test [7] is 26000 ± 100 M⁻¹ s⁻¹; in [1] it was 630 ± 190 M⁻¹ s⁻¹; in test [8] it was 71 ± 13 M⁻¹ s⁻¹; in test [2], 8600 ± 1000 M⁻¹ s⁻¹; in test [4], 430 ± 100 M⁻¹ s⁻¹; in test [5], 2300 ± 700 M⁻¹ s⁻¹. The kcat/Km in test [6] is 160 ± 20 M⁻¹ s⁻¹. The “fold increase in kcat relative to WT thrombin” value in test [7] (I174A thrombin) is 2 fold. In addition, the entries for the “fold decrease in kcat relative to WT thrombin” value in test [8] and in test [4] (L99A thrombin) were 54 to 61 fold and 3–4 fold, respectively. Further, in test [8], the “fold increase in Km relative to WT thrombin” value is on record as 2 fold. Moreover, the “fold reduction of kcat/Km relative to WT thrombin” value in test [5] (W215A thrombin) was 4 fold.
Consider “Ac-TVELQGYVPRGVNL-NH2 [FXIII (28–41) Y34 AP]”, for which the kcat/Km in test [9] amounted to 39000 ± 9800 M⁻¹ s⁻¹; in test [10], 4600 ± 900 M⁻¹ s⁻¹; in test [3] it was 3300 ± 2000 M⁻¹ s⁻¹. The Michaelis-Menten constant (Km) in test [9] (SEM) turned out to be 347 ± 80 µM; in test [10] (SEM) it was 484 ± 88 µM; in test [3] it was 349 ± 120 µM. Moreover, the results for the kcat in test [9] (SEM), in test [10] (SEM) and in test [3] were 13.5 ± 1.4 s⁻¹, 2.23 ± 0.18 s⁻¹ and 1.17 ± 0.16 s⁻¹, respectively. The “fold decrease in Km relative to WT thrombin” value in [3] (I174A thrombin, current work) amounted to 1.4 fold. The “fold decrease in kcat relative to WT thrombin” value in [3] (I174A thrombin, current work) is 2 fold.

B1: FXIII V34: full-length recombinant FXIII-A V34 expressed in E. coli (protein, UniProt P00488 1-732, looked up)
chain: MSETSRTAFGGRRAVPPNNSNAAEDDLPTVELQGVVPRGVNLQEFLNVTSVHLFKERWDTNKVDHHTDKYENNKLIVRRGQSFYVQIDFSRPYDPRRDLFRVEYVIGRYPQENKGTYIPVPIVSELQSGKWGAKIVMREDRSVRLSIQSSPKCIVGKFRMYVAVWTPYGVLRTSRNPETDTYILFNPWCEDDAVYLDNEKEREEYVLNDIGVIFYGEVNDIKTRSWSYGQFEDGILDTCLYVMDRAQMDLSGRGNPIKVSRVGSAMVNAKDDEGVLVGSWDNIYAYGVPPSAWTGSVDILLEYRSSENPVRYGQCWVFAGVFNTFLRCLGIPARIVTNYFSAHDNDANLQMDIFLEEDGNVNSKLTKDSVWNYHCWNEAWMTRPDLPVGFGGWQAVDSTPQENSDGMYRCGPASVQAIKHGHVCFQFDAPFVFAEVNSDLIYITAKKDGTHVVENVDATHIGKLIVTKQIGGDGMMDITDTYKFQEGQEEERLALETALMYGAKKPLNTEGVMKSRSNVDMDFEVENAVLGKDFKLSITFRNNSHNRYTITAYLSANITFYTGVPKAEFKKETFDVTLEPLSFKKEAVLIQAGEYMGQLLEQASLHFFVTARINETRDVLAKQKSTVLTIPEIIIKVRGTQVVGSDMTVTVEFTNPLKETLRNVWVHLDGPGVTRPMKKMFREIRPNSTVQWEEVCRPWVSGHRKLIASMSSDSLRHVYGELDVQIQRRPSM
modifications: full-length
As to B1, in test [11] (SDS-PAGE), the “time at which cleavage started to be visible” value was found to be 2 min. Also, in [11] (SDS-PAGE densitometry), the “cleavage of full-length FXIII by thrombin at 10 min” value stood at 50% and the “time to full cleavage of full-length FXIII” value was around 30 min.
